Rtt109 Vps75: C. albicans Rtt109 histone acetyltransferase inhibition. AID 540336. purified Rtt109/Vps75, ThioGlo CoA-SH fluorescence, 4 h. actives 0.16% (n = 330,000). inhibition, % at 34.9 µM;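 active = inhibition of at least 50% in every replicate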
FAS TE block: blocks the thioesterase domain of human fatty acid synthase. P49327. recombinant FAS-TE, OMFH fluorogenic substrate, fluorescence endpoint. inhibition, % at 15 µM. actives 0.67% (n = 360,000). AID 602261;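 active = compounds whose normalised, plate-corrected inhibition of enzyme fluorescence in the single-dose primary screen is 50% or more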;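 also: 0% = DMSO with enzyme and 100% = substrate without enzyme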
ALR inh: inhibitors of human sulfhydryl oxidase ALR; P55789; purified ALR, DTT oxidation, H2O2 HRP-luminol luminescence; inhibition, % (concentration not given with the values); actives 3.8% (n = 290,000); AID 485317;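 active = mean replicate inhibition above about 79%, with every replicate also reaching it, limit read from the data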
Target sequence (P55789 whole entry, looked up): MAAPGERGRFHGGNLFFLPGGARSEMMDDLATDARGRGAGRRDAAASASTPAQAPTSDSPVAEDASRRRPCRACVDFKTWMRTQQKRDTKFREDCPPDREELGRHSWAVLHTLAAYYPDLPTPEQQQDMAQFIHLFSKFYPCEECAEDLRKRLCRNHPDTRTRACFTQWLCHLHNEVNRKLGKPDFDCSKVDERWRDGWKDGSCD
UCH37 DUB inh: blocks the human deubiquitinase UCH37 | actives 0.33% (n = 330,000) | inhibition, % (no concentration beside the values) | purified proteasome/UCH37, Ub-AMC cleavage fluorescence;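 active = mean inhibition over replicate wells above about 20%, limit read from the data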;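 also: 0% = compound-free wells with enzyme and 100% = wells lacking proteasome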
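assay system = human UCH37 enzyme supplied as purified proteasome complex | amount = proteasome at 0.15 nM in the dispensed enzyme solution | schedule = 30 min compound-proteasome preincubation then 25 min substrate reaction, room temperature | measured by = fluorescence, ex 355 nm, em 460 nm | benchmarks = no-proteasome wells (full inhibition) and compound-free wells (no inhibition)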
HDAC3 inh: human HDAC3 inhibition; AID 2718; actives 0.15% (n = 320,000); O15379; recombinant HDAC3, fluorogenic peptide/trypsin coupled, fluorescence; inhibition, % at 8.3 µM; in the data active = inhibition above about 26%, passing the limit was not always enough
Target sequence (O15379 whole entry, looked up): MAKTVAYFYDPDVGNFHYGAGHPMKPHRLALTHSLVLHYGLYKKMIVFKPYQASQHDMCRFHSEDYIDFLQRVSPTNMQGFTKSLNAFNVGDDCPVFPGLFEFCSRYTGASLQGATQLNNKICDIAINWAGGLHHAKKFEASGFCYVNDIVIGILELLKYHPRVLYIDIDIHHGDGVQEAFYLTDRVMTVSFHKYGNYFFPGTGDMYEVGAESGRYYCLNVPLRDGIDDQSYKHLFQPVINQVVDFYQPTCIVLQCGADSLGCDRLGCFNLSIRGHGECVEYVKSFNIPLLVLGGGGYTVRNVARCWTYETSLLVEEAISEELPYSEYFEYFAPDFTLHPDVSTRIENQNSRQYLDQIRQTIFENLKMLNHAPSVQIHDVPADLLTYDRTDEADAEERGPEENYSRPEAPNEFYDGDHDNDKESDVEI
M18AAP inhibitor: PfM18AAP enzyme inhibition. recombinant PfM18AAP, H-Glu-NHMec fluorogenic cleavage. inhibition, % at 7.35 µM. actives 1.2% (n = 290,000);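 active = inhibition above the campaign mean inhibition over all tested compounds plus 3 SD, cut at about 28% in these data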;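 also: 0% = plate median of test compound wells and 100% = 2 mM ZnCl2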
Starred values were filed as active, the others as inactive. Only some compounds are listed: those with a hit (about 4.6% of all), similar ones and a draw of the others.

Results for COc1ccc(OC)c(C2CC(=O)N3CN(c4ccc(C)c(Cl)c4)CSC3=C2C#N)c1 (stereo unspecified) ?
Rtt109 Vps75: 91*; FAS TE block: 18; ALR inh: 2; UCH37 DUB inh: 4; HDAC3 inh: 11; M18AAP inhibitor: 18

What do the screens show for `Cc1nn(-c2ccccc2)c(N2CCCC2)c1/C=N/NC(=O)c1ccccc1O`?
Rtt109 Vps75: 8; FAS TE block: -7; ALR inh: 5; HDAC3 inh: -1; M18AAP inhibitor: 11

What do the screens show for `CN(C)c1ccc(C=NN(CCC(=O)NC(C)(C)C)C2=NS(=O)(=O)c3ccccc32)cc1`?
UCH37 DUB inh: 2

How did COc1ccc(OC)c(Nc2cc3ccccc3c(=O)[nH]2)c1 do in these assays?
Rtt109 Vps75: 5; FAS TE block: 26; ALR inh: 31; UCH37 DUB inh: -2; HDAC3 inh: -3

How did CC(C)=CCC/C(C)=C/CCC(C)=NO do in these assays?
UCH37 DUB inh: 3

What do the screens show for `COc1ccc(Br)cc1C1CC(=O)N2CN(Cc3ccccc3)CSC2=C1C#N` (stereo unspecified)?
Rtt109 Vps75: 10; FAS TE block: 0; ALR inh: -34; UCH37 DUB inh: 5; HDAC3 inh: 32*; M18AAP inhibitor: 22

What do the screens show for `O=C(O)COc1ccccc1C=NNC(=O)CSc1nnc(-c2ccc(Cl)cc2)n1C1CCCCC1`?
UCH37 DUB inh: -1

What do the screens show for `COc1cc(C=NNC(=O)CN2CCCCC2)ccc1OCc1ccccc1`?
UCH37 DUB inh: 3

What do the screens show for `O=C(CCC(=O)Nc1nnc(C2CCCCC2)s1)Nc1ccc(F)cc1`?
Rtt109 Vps75: -8; FAS TE block: 0; ALR inh: -7; UCH37 DUB inh: -1; HDAC3 inh: -10; M18AAP inhibitor: 29*

Results for CSc1ccc(NC(=O)CSc2nc3[nH]c(=O)cc(O)c3s2)cc1 ?
Rtt109 Vps75: -3; FAS TE block: 6; ALR inh: 99*; UCH37 DUB inh: 6; HDAC3 inh: -1

What do the screens show for `N#CCCN(Cc1ccccc1)C(=S)NC(=O)c1ccccc1`?
Rtt109 Vps75: -1; FAS TE block: -2; ALR inh: 98*; UCH37 DUB inh: 4; HDAC3 inh: 7; M18AAP inhibitor: 5

Results for CN(C)c1ccc(C(=O)Nc2nnc(C3=COCCO3)o2)cc1 ?
Rtt109 Vps75: 26; FAS TE block: -3; ALR inh: 0; UCH37 DUB inh: 8; HDAC3 inh: 6; M18AAP inhibitor: 1

Results for COc1ccc(C(=O)O)cc1S(=O)(=O)Nc1ccc(C)cc1 ?
Rtt109 Vps75: 0; FAS TE block: -4; UCH37 DUB inh: 4; HDAC3 inh: 5; M18AAP inhibitor: -2

What do the screens show for `CC(C)C(=O)n1nc(-c2cccnc2)nc1NCc1ccc(F)cc1`?
Rtt109 Vps75: 4; FAS TE block: 9; ALR inh: 97*; UCH37 DUB inh: 1; HDAC3 inh: 13; M18AAP inhibitor: -14

Results for COc1cc(/C=N/NC(=O)c2ccc(CSc3nc4ccccc4[nH]3)cc2)ccc1O ?
Rtt109 Vps75: 1; FAS TE block: 0; ALR inh: 99*; HDAC3 inh: -11; M18AAP inhibitor: -6

Results for Cc1ccc(-n2c(Cc3cccn3C)nnc2SCC(=O)NCc2ccc3c(c2)OCO3)cc1 ?
Rtt109 Vps75: -1; FAS TE block: -2; UCH37 DUB inh: 1; M18AAP inhibitor: 30*

What do the screens show for `CCn1c(SCC(=O)NN=Cc2c[nH]c3ccccc23)nnc1-c1ccc(Cl)cc1`?
UCH37 DUB inh: 5

How did C=CCn1cccc(C(=O)Nc2ccc(N(C)C)cc2)c1=O do in these assays?
Rtt109 Vps75: 5; FAS TE block: -1; ALR inh: 99*; UCH37 DUB inh: 8; HDAC3 inh: -2; M18AAP inhibitor: 15

Results for O=[N+]([O-])c1ccc(OCCOc2ccccc2C=Nn2cnnc2)cc1 ?
UCH37 DUB inh: 5

What do the screens show for `N#C/C(=C\c1ccncc1)c1nc2c(s1)CCCC2`?
Rtt109 Vps75: 57*; FAS TE block: -7; ALR inh: 16; UCH37 DUB inh: -121; HDAC3 inh: -7; M18AAP inhibitor: 9

Results for C=C(C)C1CC=C(C)C(=NNc2ccccc2[N+](=O)[O-])C1 (stereo unspecified) ?
UCH37 DUB inh: 5

Results for COc1cccc(C(=O)Oc2ccc(C=NNC(=O)c3ccncc3)cc2OC)c1 ?
UCH37 DUB inh: -13

Results for COc1c(O)c(=O)n2c3ccccc3c3ccnc1c32 ?
Rtt109 Vps75: -3; FAS TE block: -4; ALR inh: 98*; UCH37 DUB inh: 7; HDAC3 inh: 9

How did COc1ccc(/C=C2\C(=N)N3N=C(CC(=O)N4CCCCC4)SC3=NC2=O)cc1 do in these assays?
Rtt109 Vps75: 0; FAS TE block: -3; ALR inh: 80*; UCH37 DUB inh: 9; HDAC3 inh: 8; M18AAP inhibitor: 2

How did COc1ccc(NC(=O)COc2ccc(C=NNC(=O)c3cccnc3)cc2OC)cc1 do in these assays?
UCH37 DUB inh: 4

How did CCCCCC(=O)NN=Cc1ccccc1[N+](=O)[O-] do in these assays?
UCH37 DUB inh: 0

How did O=C(/C=C\Nc1ccccn1)c1ccc(Cl)cc1 do in these assays?
Rtt109 Vps75: 62*; FAS TE block: 2; ALR inh: 1; UCH37 DUB inh: -6; HDAC3 inh: 3; M18AAP inhibitor: 0

Results for Cc1c(C)c(C)c(C(=O)CCc2cccc(NC(=O)CCC(=O)O)c2)c(C)c1C ?
Rtt109 Vps75: 8; FAS TE block: -3; ALR inh: 95*; UCH37 DUB inh: 2; HDAC3 inh: -2; M18AAP inhibitor: -11

How did COC(=O)C1CCN(C2=C(NS(=O)(=O)c3ccc(Cl)cc3)C(=O)c3ccccc3C2=O)CC1 do in these assays?
Rtt109 Vps75: 19; FAS TE block: 9; ALR inh: 2; UCH37 DUB inh: 4; HDAC3 inh: 3; M18AAP inhibitor: 11

Results for C=CCC[C@@H](Cc1ccc(F)cc1)C(=O)OC[C@@H](NC(=O)[C@@H](CC=C)CC(=O)N[C@@H](CO)Cc1ccccc1)C(C)(C)C ?
Rtt109 Vps75: -1; FAS TE block: 9; ALR inh: 7; UCH37 DUB inh: 1; HDAC3 inh: 18

Results for CCn1c(CS(=O)Cc2ccc(Cl)cc2Cl)nnc1SCc1c(Cl)cccc1Cl (stereo unspecified) ?
Rtt109 Vps75: 2; FAS TE block: 8; ALR inh: 99*; UCH37 DUB inh: 0; HDAC3 inh: -4; M18AAP inhibitor: -2

What do the screens show for `NCC12CC3CC(C1)CC(c1ccc(Cl)cc1)(C3)C2`?
Rtt109 Vps75: 51*; FAS TE block: -44; ALR inh: -21; UCH37 DUB inh: 5; HDAC3 inh: -1; M18AAP inhibitor: 7

How did C=CCn1c(-c2cccc(Cl)c2)n[nH]c1=S do in these assays?
Rtt109 Vps75: -9; FAS TE block: -5; ALR inh: inconclusive; UCH37 DUB inh: -7; HDAC3 inh: -16; M18AAP inhibitor: 11
